Bioassay records deposited in PubChem BioAssay by several laboratories.
The list is not random: actives were taken first. Their share in the collection is about 0.95%.
ASAP1 inh = inhibitors of human ASAP1 ArfGAP activity | 360,000 compounds, 0.19% hits | ASAP1-stimulated ARF1 GTP hydrolysis, GDP FP detection | inhibition, % at 16.5 µM | AID 624377; in the data active = inhibition above about 25%
ARFGAP1 inhibitor = inhibitors of rat ARFGAP1; Q62848; Arfgap1-stimulated ARF1 GTP hydrolysis, GDP FP detection; inhibition, % at 16.5 µM; 360,000 compounds, 0.26% hits;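 active = inhibition above a per-plate limit, mean inhibition of low control wells plus 3 SD, cut at about 25% in these data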
Target sequence (Q62848 1-136 limits assumed): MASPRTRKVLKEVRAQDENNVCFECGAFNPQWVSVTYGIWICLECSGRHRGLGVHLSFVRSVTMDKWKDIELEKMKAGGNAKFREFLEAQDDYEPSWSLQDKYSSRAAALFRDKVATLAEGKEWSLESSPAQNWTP
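Assay system: purified rat His6-Arfgap1 residues 1-136 (GAP domain); Reagent: human Δ17 ARF1 bound to GTP; Dosing: 16.5 µM single point, 1.26% DMSO; Times: GTP hydrolysis reaction 2 h at 25 °C; Signal: FP, GDP Alexa 633 tracer displaced from anti-GDP antibody, 620/688 nm; Measure: % inhibition from polarization.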
CSN deneddyl inh = inhibitors of human CSN-mediated cullin deneddylation; Q92905; Purified CSN, SCF-Nedd8-OG deneddylation, fluorescence polarization; inhibition, % at 12.5 µM; 360,000 compounds, 0.38% hits; AID 651999;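 active = pattern-corrected inhibition above about 35%, with an unprinted fluorescence ratio check between 0.5 and 1.5, limit read from the data, passing the limit was not always enough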
Target sequence (Q92905 whole entry, looked up, one chain of several): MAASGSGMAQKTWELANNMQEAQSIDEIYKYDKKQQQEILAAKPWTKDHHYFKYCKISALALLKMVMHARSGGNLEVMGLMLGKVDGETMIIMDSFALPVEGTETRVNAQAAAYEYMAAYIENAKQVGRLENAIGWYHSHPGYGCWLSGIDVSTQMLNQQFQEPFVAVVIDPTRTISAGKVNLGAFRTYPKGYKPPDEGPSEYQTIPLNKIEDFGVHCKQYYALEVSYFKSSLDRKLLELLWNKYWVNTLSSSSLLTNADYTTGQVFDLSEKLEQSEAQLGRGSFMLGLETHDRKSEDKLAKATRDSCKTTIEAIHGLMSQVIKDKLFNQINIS
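Assay system: HEK293T-derived human Csn5 enzyme; quantity: 0.24 nM enzyme; medium: Tris/NaCl/DTT buffer, pH 7.5; also added: substrate SCFSkp2-Nedd8OG, 10 nM; doses: 12.5 µM compound; schedule: 90 min reaction at room temperature; signal: FP; read-out: % inhibition of substrate cleavage by Csn5; benchmarks: substrate-only high control, full reaction low control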
HNF4A DNA FP = change in binding of human HNF4 alpha to DNA | P41235 | HNF4a-FITC DNA binding, fluorescence polarization, 1 h | activity change, % at 10 µM | 360,000 compounds, 0.3% hits | AID 1224865; in the data active = activity change above about 30%, passing the limit was not always enough
ASAP1 inh confirm = confirmation of human ASAP1 inhibitors. shares compounds with ASAP1 inh. inhibition, % at 16.5 µM. ASAP1-stimulated Arf1 GTPase, GDP fluorescence polarization. 620 compounds, 37% hits;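 active = mean inhibition over triplicates exceeds the hit threshold derived for the earlier primary screening run, cut at about 25% in these data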
Each line names hits and unclear results; the compound was inactive in the other large screens (follow-up assays come after a bar, where shown).

COc1ccc(/C=N/Nc2ccc([N+](=O)[O-])cc2)cc1O	ASAP1 inh 25.1, HNF4A DNA FP 43.5 | ASAP1 inh confirm 31.4
COc1cc(C2C(C(C)=O)=C(O)C(=O)N2c2ccc(Br)cn2)ccc1O (stereo not drawn)	none
Cc1ccc(/C=N/NC(=O)CCCOc2ccc(Cl)cc2Cl)cc1[N+](=O)[O-]	ASAP1 inh 50.0 | ASAP1 inh confirm 36.9
CC(=O)c1ccc(OCCCC(=O)NNC(=O)c2ccccn2)cc1	none
COc1ccc2cc3c(N)nn(C(=O)c4ccc(Cl)c([N+](=O)[O-])c4)c3nc2c1	ASAP1 inh 72.7 | ASAP1 inh confirm 118.0
CCN1/C(=C/c2cccc[n+]2C)Sc2ccc(OC)cc21	none
O=C(CNC(=O)c1ccc(Cl)cc1Cl)NCCCn1ccnc1	ASAP1 inh 28.8 | ASAP1 inh confirm inactive
OC[C@@H]1CN(Cc2ccc(-c3ccccc3)cc2)C[C@H](n2cnc3c(Nc4ccccc4)ncnc32)O1	ASAP1 inh 26.0 | ASAP1 inh confirm inactive
C[C@H]1CN(C(=O)OC(C)(C)C)CCN1c1ccc(N2CCS(=O)(=O)CC2)c(C#N)c1	none (no result: CSN deneddyl inh, HNF4A DNA FP)
COc1ccc(/C=N/Nc2ccc([N+](=O)[O-])cc2)cc1Cn1cc([N+](=O)[O-])cn1	none
O=[N+]([O-])c1cccc(-c2cc(-c3cc(Br)ccc3O)[nH]n2)c1	ASAP1 inh 24.9 | ASAP1 inh confirm inactive
O=C1Cc2ccccc2C(=O)N1CCc1ccccc1	ASAP1 inh 33.4 | ASAP1 inh confirm inactive
CCN1CCN(c2cc(C)c3cc(NC(=O)c4ccc(OC)c(OC)c4)ccc3n2)CC1	ASAP1 inh 37.2 | ASAP1 inh confirm 49.9
CCOC(=O)C(C(=O)Nc1ccccn1)C1CCCCC1 (stereo not drawn)	none
COc1ccc(C(=O)NCCc2ccccc2)cc1OC	none
Cc1ccccc1S(=O)(=O)c1c(C)cc(C)n(CC(C)C)c1=O	none
CC1CCN(C(=O)CCCNC(=O)Cn2cnc3sc4c(c3c2=O)CCCC4)CC1	none
O=C(Nc1ccc(Cn2cccn2)cc1)c1ccc(COc2cccc(Br)c2)cc1	ASAP1 inh 29.0 | ASAP1 inh confirm inactive
O=C(CCCN1C(=O)/C(=C/c2ccc(F)cc2)SC1=S)NCCCn1ccnc1	ASAP1 inh 25.7 | ASAP1 inh confirm inactive
CC1CCN(C(=O)COC(=O)c2cc3ccccc3cc2O)CC1	ASAP1 inh 25.6 | ASAP1 inh confirm inactive
CC1CCc2c(sc(NC(=O)c3ccco3)c2C(=O)O)C1 (stereo not drawn)	ASAP1 inh 26.9 | ASAP1 inh confirm inactive
O=C1NC(Cc2c[nH]c3ccccc23)C(=O)N1Cc1ccc(CN2C(=O)NC(Cc3c[nH]c4ccccc34)C2=O)cc1 (stereo not drawn)	ASAP1 inh 29.4 | ASAP1 inh confirm inactive
O=[N+]([O-])c1cc(C(F)(F)F)ccc1NCCc1c[nH]c2ccc(O)cc12	ASAP1 inh 25.9 | ASAP1 inh confirm inactive
COc1ccc(Cl)cc1S(=O)(=O)NCc1cccnc1	ASAP1 inh 25.6 | ASAP1 inh confirm inactive
CC(C)(C)C(=O)COC(=O)c1cc2ccccc2cc1O	none
C=CCn1c(/N=C/c2ccc(OC)cc2)nc2ccccc21	none (no result: ASAP1 inh, ARFGAP1 inhibitor)
CCN1CCN(c2nc3c(C)cccn3c(=O)c2C=C(C#N)C#N)CC1	none
O=C(CCCN1C(=O)/C(=C/c2ccccc2)SC1=S)Nc1ccc(C(=O)O)c(O)c1	none
Cc1cccc(OCc2nnc(SCC(=O)Nc3ccc(N4CCOCC4)cc3)o2)c1	ASAP1 inh 31.6 | ASAP1 inh confirm inactive
COc1ccccc1CCn1cnc(-c2ccccc2)c1CC(C)C	none (no result: CSN deneddyl inh, HNF4A DNA FP)
CCCN1CCCCC(NC(=O)c2ccc3ccccc3c2)C1=O (stereo not drawn)	none (no result: CSN deneddyl inh, HNF4A DNA FP)
CC(C)N(C(=O)Nc1ccc2nsnc2c1)C(C)C	ASAP1 inh 41.3 (no result: CSN deneddyl inh, HNF4A DNA FP) | ASAP1 inh confirm inactive
COc1ccc(-c2cc(-c3ccco3)[nH]c(=O)c2C#N)cc1	none
O=[N+]([O-])c1cc(C(F)(F)F)ccc1NCCc1c[nH]c2ccccc12	none
COc1ccc(/C=N/NC(=O)c2nc(-c3ccccc3)cc(-c3ccccc3)n2)cc1O	ASAP1 inh 25.9 | ASAP1 inh confirm 32.4
O=S(=O)(O)c1cc(O)ccc1O	none
CC1=CC2=NC(=O)/C(=C\c3ccc(-c4ccc(Cl)cc4)o3)C(=N)N2O1	ASAP1 inh 29.8 (no result: CSN deneddyl inh, HNF4A DNA FP) | ASAP1 inh confirm 87.4
COC(=O)c1cc(S(=O)(=O)N2CCOCC2)c(Cl)cc1N1CCOCC1	none
O=C(N[C@H](Cc1ccccc1)C(=O)NCc1ccc2c(c1)OCO2)[C@H]1O[C@@H](n2ccc(=O)[nH]c2=O)[C@H](O)[C@@H]1O	none (no result: CSN deneddyl inh, HNF4A DNA FP)
O=c1c(=Nc2ccccc2O)c(=O)c2ccccc12	ASAP1 inh 27.6 | ASAP1 inh confirm inactive
CC(=O)Nc1ccc2c(O)cc(S(=O)(=O)O)cc2c1	none
CC(Sc1n[nH]c(N)n1)C(=O)Nc1cccc2ccccc12 (stereo not drawn)	none
COc1ccc2c(c1)C1=NN(/C(C)=C/C(C)=O)C(c3ccc(F)cc3)C1CC2 (stereo not drawn)	none
CNC(=O)COC(=O)/C=C/c1ccco1	ASAP1 inh 27.5 | ASAP1 inh confirm inactive
O=C1NC(Cc2c[nH]c3ccccc23)C(=O)N1CCOc1ccc(F)cc1 (stereo not drawn)	none
NS(=O)(=O)c1ccc(NC(=O)CN2CCN(S(=O)(=O)/C=C/c3ccccc3)CC2)cc1	ASAP1 inh 30.2 | ASAP1 inh confirm inactive
COc1ccc(-n2nc(C(=O)NCC(=O)Nc3ccccn3)c3ccccc3c2=O)cc1Cl	ASAP1 inh 51.0 | ASAP1 inh confirm 60.6
O=C1C(=O)N(Cc2ccccc2)C(=O)N1CCN1C(=O)c2ccccc2C1=O	none
Cc1cc(C)cc(NC(=O)C2COc3ccccc3O2)c1 (stereo not drawn)	none
NC(=O)CC(NC(=O)Cc1cccc2ccccc12)c1ccc(NC2CCN(Cc3ccccc3)CC2)c([N+](=O)[O-])c1 (stereo not drawn)	none
CCOC(=O)C(C(=O)Nc1cccc(C)n1)C1CCCCC1 (stereo not drawn)	ASAP1 inh 26.1 | ASAP1 inh confirm inactive
O=C(COc1ccc(/C=N/NC(=O)c2ccncc2)cc1)Nc1cccc([N+](=O)[O-])c1	ASAP1 inh 29.1 | ASAP1 inh confirm inactive
Cc1ccc(NC(=O)Cn2ncc(Cl)c(Cl)c2=O)cc1S(=O)(=O)N1CCCCC1	none
O=C(Nc1cccc(-c2csc(Nc3ccc(Cl)cc3)n2)c1)c1ccccc1	ASAP1 inh 26.2 | ASAP1 inh confirm 26.1
C[C@@H]1COc2cccc(NCCO)c2S(=O)(=O)N1	none (no result: CSN deneddyl inh, HNF4A DNA FP)
CCCCCn1c(NC(=O)c2ccco2)c(S(=O)(=O)c2ccc(C)cc2)c2nc3ccccc3nc21	none
CC(=O)Oc1ccc2ccccc2c1C(NC(=O)Cc1ccccc1)c1ccc(Cl)cc1 (stereo not drawn)	ASAP1 inh 139.5 | ASAP1 inh confirm inactive
